Assay outcomes from PubChem BioAssay.
Most compounds without a hit are left out; they make up all but 5.6% or so of the library.
UPR CHOP act = activators of apoptotic arm of unfolded protein response (CHOP); CHO-CHOP luciferase reporter, UPR activation, luminescence; percent of tunicamycin response over DMSO baseline; activation, % at 10 µM; 330,000 tested, 0.34% active; AID 449763;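 active = at 10 µM dose, activation of 40% or more, normalized to positive control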;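 note: 100% = tunicamycin at 10 µg/mL and 0% = DMSO alone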
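Assay system: CHO cells with stable CHOP pathway luciferase reporter; Buffer or medium: F12 plus 10% serum; Times: 16-18 h cell attachment, then 6 h compound exposure, 37 °C; Signal: luciferase luminescence; Read-out basis: percent activation relative to tunicamycin control; Control set: tunicamycin high control, DMSO low control.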
aDG glyco act = alpha-DG glycosylation activation; Pro5-aDG cells, alpha-DG glycosylation AlphaScreen (IIH6); 0% Pro5, 100% B10-LARGE cell signal; 360,000 tested, 0.22% active; AID 624168; activation, % at 10 µM;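 active = activation of at least 8% versus controls, or a plate z-score of at least 8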;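 note: Pro5 are CHO cells carrying HIG-tagged alpha-DG that lacks glycosylation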
XBP1 UPR activ = activators of adaptive arm of unfolded protein response (XBP1); CHO-XBP1 luciferase reporter, IRE1-XBP1 UPR activation, luminescence; percent of tunicamycin response, DMSO as zero; activation, % at 20 µM; 330,000 tested, 0.33% active;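 active = versus positive control, 20 µM dose yields 30% or more activation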;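 note: 100% = tunicamycin at 10 µg/mL and 0% = DMSO only wells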
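Assay system: IRE1-XBP1 luciferase reporter CHO line. Input: 1000 cells/well. Buffer or medium: F12 with 10% serum. Doses: 20 µM, 1% DMSO. Times: overnight seeding at 37 °C, 6 h compound treatment at 37 °C. Technique: Steady-Glo luciferase glow luminescence, 10 min after reagent addition.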
MPTP block = inhibitors of mitochondrial permeability transition pore; isolated mouse mitochondria, Ca2+ swelling absorbance, 30 min; inhibition, % at 10 µM; 360,000 tested, 1.4% active; AID 602449;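 active = inhibition of 50% or more, scaled per plate between neutral and stimulator controls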;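 note: 0% = DMSO wells given calcium and 100% = 1 mM EGTA wells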
CHOP inhibitor = blocks CHOP induction under ER stress | CHO-K1 CHOP-promoter luciferase, tunicamycin-induced, 15-18 h | inhibition, % at 10 µM | 220,000 tested, 3.8% active;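 active = compounds that reduced the stress-induced luciferase reporter signal by more than about 70% of percent inhibition, limit read from the data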;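 note: 0% = tunicamycin plus vehicle and 100% = wells without tunicamycin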
GRIN3A LBD mod = NR3A (human) ligand-binding domain modulation. NR3A LBD differential scanning fluorimetry, Tm shift; 0% = protein alone, 100% = glycine-bound protein. Tm shift relative to glycine control, % at 25 µM. 340,000 tested, 2.5% active. AID 1259313;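 active = melting temperature shift of at least 10% of the positive control shift, at one fixed dose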
Rh123 counter = membrane potential counter-screen of mitochondrial pore inhibitors; shares compounds with MPTP block; isolated mitochondria, Rhodamine 123 fluorescence; inhibition, % at 10 µM; 5,000 tested, 78% active; in the data active = inhibition above about 22%;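 note: 0% = DMSO vehicle and 100% = positive control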
MPTP abs DR = MPTP inhibition, dose response swelling confirmation; 780 tested, 58% active; isolated mitochondria swelling, absorbance; shares compounds with MPTP block; AID 651561; IC50, µM; in the data active = IC50 below about 20 µM
MPTP counter DR = counter-screen for mitochondrial permeability transition pore inhibitors, dose response. 780 tested, 49% active. shares compounds with MPTP block. IC50, µM. isolated mitochondria counterscreen, fluorescence read-out; in the data active = IC50 below about 80 µM
* hit, by the source's call; i = inactive; . = no result shown.

SMILES | UPR CHOP act | aDG glyco act | XBP1 UPR activ | MPTP block | CHOP inhibitor | GRIN3A LBD mod | Rh123 counter | others
O=C(Nc1ccc(Cl)c(Cl)c1)OCc1cccnc1 | 5 | 1 | 2 | 90* | 25 | -4 | 95*
COc1ccc(NS(=O)(=O)c2ccc3nc(COc4ccc(Cl)c(C)c4)[nH]c3c2)cc1 | 0 | 1 | 0 | 67* | 62 | 29* | 66*
Cc1ccc(C(=O)NCC(=O)N/N=C/c2sccc2C)cc1[N+](=O)[O-] | 1 | 0 | 5 | -3 | -1 | -2 | .
O=C(CSc1ccc(F)cc1)Nc1ccc2c(c1)C(=O)NC2=O | 6 | 0 | -5 | -2 | . | 0 | .
CSc1cccc(NC(=O)/C=C/c2ccc(Cl)cc2)c1 | 6 | 0 | 2 | 90* | 48 | 17* | 90*
COc1cc(C(=O)OCc2cccc(OC)c2OC)ccc1OCC(=O)N1CCOCC1 | 2 | 0 | 1 | 0 | . | 0 | .
Cc1ccccc1NC(=O)c1ccc(NC(=O)C2CCCO2)cc1 (stereo unspecified) | 3 | 0 | -1 | 0 | . | -2 | .
CCN1CCN(Cc2ccc(NC(=O)c3cc(NC(=O)C(=O)c4c[nH]c5ccccc45)cc(OC)c3)cc2C(F)(F)F)CC1 | 7 | -1 | 9 | -1 | 49 | -18 | .
CCC(OC(=O)CN1C(=O)C(=O)c2ccccc21)C(=O)Nc1ccccc1OC (stereo unspecified) | 1 | 0 | -3 | 0 | . | -1 | .
Cc1ccc(S(=O)(=O)c2nc(NCCN(C)C)sc2Cl)cc1 | 0 | 0 | 1 | -4 | 8 | -2 | .
CC(C)OC(=O)c1ccc(NC(=O)CSc2nc3ncccc3[nH]2)cc1 | 4 | 1 | -1 | 71* | 5 | -4 | 47*
Cc1ccccc1/C=C1\SC(=S)N(/N=C/c2cc([N+](=O)[O-])ccc2O)C1=O | 0 | 0 | -3 | 80* | 19 | 7 | 45*
CC(C)N1CC2(CC(c3ccc(Cl)cc3Cl)=NO2)CN1C(=O)c1ccc(C(C)(C)C)cc1 (stereo unspecified) | . | 1 | . | 52* | . | . | 14 | MPTP abs DR=8.8*;MPTP counter DR=29*
CN1CCC(NC(=O)Nc2ccc(Br)cc2)CC1 | 3 | 0 | 1 | 67* | 8 | -2 | 83*
CC(O)(C#CCN1CCCCC1)c1ccccc1 (stereo unspecified) | 0 | 0 | -1 | -1 | 16 | -2 | .
CC(=O)c1ccc(NC(=O)Nc2ccc(Cl)cc2)cc1 | 4 | 2 | 4 | 85* | 78* | 31* | 86*
Oc1ccc(Br)cc1/C=N/Nc1ncc(-c2ccccc2)cn1 | 1 | 0 | -1 | 7 | 55 | 4 | .
c1ccc2c(C[C@@H]3CNCCN3CC3CCCCC3)cccc2c1 | 1 | 1 | -3 | 54* | . | -1 | -12
Cc1c(Cl)cccc1NC(=S)NCc1ccccc1Cl | 0 | 0 | -1 | 84* | 30 | -3 | 94*
CCOc1ccc(NS(=O)(=O)c2cc(NC(=O)c3ccc(C)cc3)ccc2Cl)cc1 | 0 | 0 | 0 | 90* | 51 | 15* | 56*
COc1ccc(CNC(=O)c2cccc3c(-c4ccc(F)c(F)c4)coc23)cc1OC | . | 5 | . | 88* | . | . | 80*
COc1ccc(-n2nnnc2SCC(=O)Nc2ccccc2F)cc1 | 1 | 0 | -1 | 0 | . | 2 | .
CCCN1CCN(CCCNC(=O)c2ccc3c(=O)n(CCc4ccccc4)c(=O)[nH]c3c2)CC1 | 1 | 0 | -1 | 70* | . | -2 | 0 | MPTP abs DR=i;MPTP counter DR=>80
